Experimental data: ChEMBL document CHEMBL5107979, “Encoding BRAF inhibitor functions in protein degraders” (RSC Med Chem, 2022)
Activity calls are given as the source filed them. The rule behind the calls is not given here.

Tests used:
[1] = Distribution coefficient, logD of compound at pH 7.4 by chromatographic method; format: physicochemical; details: octanol/water
Summary of the method: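 Chromatographic retention-time method at pH 7.4, calibrated against six reference drugs (atenolol, metoprolol, labetalol, diltiazem, triphenylene, permethrin) of known logD7.4 (R² = 0.99); mean analyte retention times converted via calibration line. At least two independent measurements per analyte.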

[2] = Plasma protein binding in human at 0.5 mg/ml by HPLC analysis; format: ADME, cell-free; details: read-out: PPB (converted)
Summary of the method: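 HSA column (50 × 3 mm, 5 μm), 30 °C; samples 0.5 mg/mL in MeCN/DMSO 9:1, 2 μL injected. 50 mM ammonium acetate pH 7.4 to 30% iPrOH gradient over 5.4 min, held to 18 min; 1.0 mL/min, UV 254 nm. Log retention times calibrated to ten reference drugs' logK (R² = 0.94), converted to %PPB.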

[3] = target: Serine/threonine-protein kinase B-raf (Homo sapiens, UniProt P15056, V600E); experiment: Inhibition of BRAF V600E mutant (unknown origin) using MEK1 (K97R) as substrate in presence of [gamma-33P]ATP by radiometric assay
[4] = tested on: von Hippel-Lindau disease tumor suppressor/Serine/threonine-protein kinase B-raf (Homo sapiens), P15056+P40337 [V600E]; experiment: Protac activity at VHL/BRAF V600E mutant degradation in human SK-MEL-28 cells harboring wild type NRAS assessed as remaining BRAF V600E level at 1 uM incubated for 4 hrs by densitometric analysis; format: cell-based
Summary of the method: (§1)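 SK-MEL-28 melanoma cells (STR-authenticated, mycoplasma-free) in DMEM + 10% FCS, 37°C, 5% CO2; 100,000 cells/well seeded, grown 48 h, then compound-treated as indicated. Lysis in D0.4 buffer (HEPES pH 7.5, 0.4 M KCl, Triton X-100, EDTA) with protease/phosphatase inhibitors. Lysates run on 4-12% Bis-Tris gels and blotted to PVDF. LI-COR imaging; BRAF densitometry normalised to loading control, expressed relative to DMSO.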

[5] = tested on: SK-MEL-28; experiment: Inhibition of ERK signalling pathway in human SK-MEL-28 cells harboring BRAF V600E mutant/wild type NRAS assessed as reduction in phosphorylated ERK level at 0.1 to 10 uM incubated for 4 hrs by densitometric analysis; format: cell-based; details: dose 0.1-10 µM
Summary of the method: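 SK-MEL-28 melanoma in DMEM/10% FCS, plated 100,000 cells/well, grown 48 h, treated 4 h at indicated doses. Lysates (HEPES pH 7.5, 0.4 M KCl, 0.4% Triton X-100, protease/phosphatase inhibitors) immunoblotted on PVDF, imaged by LI-COR; densitometry normalised to loading control, relative to DMSO; mean of five independent repeats for dose-response.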

[6] = tested on: von Hippel-Lindau disease tumor suppressor/Serine/threonine-protein kinase B-raf (Homo sapiens), P15056+P40337 [V600E]; experiment: Protac activity at VHL/BRAF V600E mutant degradation in human SK-MEL-28 cells harboring wild type NRAS assessed as remaining BRAF V600E level at 0.1 to 10 uM incubated for 4 hrs by densitometric analysis; format: cell-based; details: dose 0.1-10 µM; summary of the method: as §1
[7] = tested on: SK-N-AS; experiment: Effect on ERK signalling pathway in human SK-N-AS harboring wild type BRAF/NRAS […] mutant assessed as BRAF level at 0.1 to 10 uM incubated upto 24 hrs by western blot analysis; format: functional, cell-based; details: dose 0.1-10 µM
Summary of the method: (§2)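 SK-N-AS neuroblastoma (NRAS mutant), DMEM/10% FCS, plated 100,000 cells/well, grown 48 h, then treated 4 h at indicated doses or 24 h at 10 μM. Lysed in HEPES pH 7.5/KCl/Triton buffer with protease and phosphatase inhibitors; SDS-PAGE, PVDF transfer, LI-COR imaging; densitometry normalised to loading control, relative to DMSO.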

[8] = tested on: SK-N-AS; experiment: Effect on ERK signalling pathway in human SK-N-AS harboring wild type BRAF/NRAS […] mutant assessed as phosphorylated ERK level at 0.1 to 10 uM incubated upto 24 hrs by western blot analysis; format: functional, cell-based; details: dose 0.1-10 µM; summary of the method: as §2
[9] = tested on: von Hippel-Lindau disease tumor suppressor/Serine/threonine-protein kinase B-raf (Homo sapiens), P15056+P40337 [V600E]; experiment: Protac activity at VHL/BRAF V600E mutant degradation in human SK-MEL-28 cells harboring wild type NRAS assessed as remaining BRAF V600E level at 10 uM incubated for 24 hrs by densitometric analysis; format: cell-based; summary of the method: as §1
[10] = tested on: SK-MEL-28; experiment: Anticancer activity against human SK-MEL-28 cells assessed as reduction in cell viability incubated for 120 hrs by CellTiter-Glo luminescent assay; format: functional, cell-based
Summary of the method: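 SK-MEL-28 in DMEM with 10% FCS, 37°C, 5% CO2; seeded 400 cells/well in 384-well plates. T0 CellTiter-Glo reading taken at 24 h on a parallel plate; compounds dispensed acoustically, 5 days incubation, then CellTiter-Glo luminescence. Normalised to DMSO; GI50 by four-parameter log(inhibitor) vs response fit; mean±s.d., n=3.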

Sequence of Serine/threonine-protein kinase B-raf (P15056 2-766 V600E limits assumed): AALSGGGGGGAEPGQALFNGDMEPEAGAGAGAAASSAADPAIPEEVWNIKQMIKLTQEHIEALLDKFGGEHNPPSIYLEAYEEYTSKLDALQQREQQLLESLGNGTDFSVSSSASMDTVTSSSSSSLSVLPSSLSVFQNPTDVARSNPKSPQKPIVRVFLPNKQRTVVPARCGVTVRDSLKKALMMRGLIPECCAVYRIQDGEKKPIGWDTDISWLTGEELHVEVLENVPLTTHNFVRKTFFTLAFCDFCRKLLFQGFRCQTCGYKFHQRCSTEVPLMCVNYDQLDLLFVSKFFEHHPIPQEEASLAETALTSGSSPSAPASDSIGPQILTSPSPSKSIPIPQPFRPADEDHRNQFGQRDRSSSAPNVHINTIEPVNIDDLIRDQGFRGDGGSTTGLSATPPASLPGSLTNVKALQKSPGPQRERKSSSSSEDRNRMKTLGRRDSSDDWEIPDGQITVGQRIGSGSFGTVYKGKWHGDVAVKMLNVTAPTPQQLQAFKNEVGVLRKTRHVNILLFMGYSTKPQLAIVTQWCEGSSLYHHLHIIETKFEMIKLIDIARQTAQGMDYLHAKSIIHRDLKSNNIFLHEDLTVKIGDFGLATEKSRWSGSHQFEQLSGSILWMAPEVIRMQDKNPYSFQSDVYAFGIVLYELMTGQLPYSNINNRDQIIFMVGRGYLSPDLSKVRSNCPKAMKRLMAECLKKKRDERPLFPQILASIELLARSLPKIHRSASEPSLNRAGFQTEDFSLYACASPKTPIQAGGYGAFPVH

Row | SMILES | chromatographic logD [1] | fraction unbound at 0.5 mg/ml [2] | IC50 [3] [nM] | Remaining BRAF V600E level [4] [%] | inhibition [5] | Activity [6] | Activity [7] | Activity [8] | Activity [9] | Activity [10]
1 | CCCS(=O)(=O)Nc1ccc(F)c(C(=O)c2c[nH]c3ncc(-c4ccc(CNC(=O)CCCCOCCCCOCCCCOc5cc(-c6scnc6C)ccc5CNC(=O)[C@@H]5C[C@@H](O)CN5C(=O)[C@H](C(C)C)N5Cc6ccccc6C5=O)cc4)cc23)c1F | 3.6 | 0.04 | 10 | 77 | Active |  |  |  |  | 
2 | CCCS(=O)(=O)Nc1ccc(F)c(C(=O)c2c[nH]c3ncc(-c4ccc(C(=O)NCCOCCOCC(=O)N[C@H](C(=O)N5C[C@H](O)C[C@H]5C(=O)NCc5ccc(-c6scnc6C)cc5)C(C)(C)C)cc4)cc23)c1F | 2.3 | 0.05 | 8.5 | > 95 | Active |  |  |  |  | 
3 | CCN(C)S(=O)(=O)Nc1ccc(F)c(C(=O)c2c[nH]c3ncc(-c4cnc(N5CCN(CC(=O)N[C@H](C(=O)N6C[C@H](O)C[C@H]6C(=O)N[C@@H](C)c6ccc(-c7scnc7C)cc6)C(C)(C)C)CC5)nc4)cc23)c1F | 3.2 | 0.04 |  | > 95 |  |  |  |  |  | 
4 | CCCS(=O)(=O)Nc1ccc(F)c(C(=O)c2c[nH]c3ncc(-c4ccc(C(=O)NCCOCCOCCOCCCCC(=O)N[C@H](C(=O)N5C[C@H](O)C[C@H]5C(=O)NCc5ccc(-c6scnc6C)cc5)C(C)(C)C)cc4)cc23)c1F | 2.4 | 0.05 | 0.31 | > 95 | Active |  |  |  |  | 
5 | CCCS(=O)(=O)Nc1ccc(F)c(C(=O)c2c[nH]c3ncc(-c4ccc(C(=O)NCCOCCOCCOCCOc5cc(-c6scnc6C)ccc5CNC(=O)[C@@H]5C[C@@H](O)CN5C(=O)[C@H](C(C)C)N5Cc6ccccc6C5=O)cc4)cc23)c1F | 2.5 | 0.04 | 3.4 | 73 | Active |  |  |  |  | 
6 | CCCS(=O)(=O)Nc1ccc(F)c(C(=O)c2c[nH]c3ncc(-c4ccc(N5CCN(CC(=O)N[C@H](C(=O)N6C[C@H](O)C[C@H]6C(=O)NCc6ccc(-c7scnc7C)cc6)C(C)(C)C)CC5)cc4)cc23)c1F | 2.9 | 0.04 |  | 46 |  | Active | Active | Active |  | 
7 | CCCS(=O)(=O)Nc1ccc(F)c(C(=O)c2c[nH]c3ncc(-c4ccc(C(=O)NCCCCCCOCCCCCOCCCCC(=O)N[C@H](C(=O)N5C[C@H](O)C[C@H]5C(=O)NCc5ccc(-c6scnc6C)cc5)C(C)(C)C)cc4)cc23)c1F | 3.7 | 0.04 | 48 | > 95 | Active |  |  |  |  | 
8 | CCN(C)S(=O)(=O)Nc1ccc(F)c(C(=O)c2c[nH]c3ncc(-c4ccc(N5CCN(CC(=O)N[C@H](C(=O)N6C[C@H](O)C[C@H]6C(=O)NCc6ccc(-c7scnc7C)cc6)C(C)(C)C)CC5)cc4)cc23)c1F | 3.2 | 0.04 |  | 52 |  |  |  |  | Active | Active
9 | O=C1Nc2ccc(I)cc2C1=Cc1cc(Br)c(O)c(Br)c1 [GW305074X] | 2.3 |  |  |  |  |  |  |  |  | 
10 | CCCS(=O)(=O)Nc1ccc(F)c(C(=O)c2c[nH]c3ncc(-c4ccc(CNC(=O)CCCCOCCOCCOCCOc5cc(-c6scnc6C)ccc5CNC(=O)[C@@H]5C[C@@H](O)CN5C(=O)[C@H](C(C)C)N5Cc6ccccc6C5=O)cc4)cc23)c1F | 2.7 | 0.04 | 3.8 | 77 | Active |  |  |  |  | 
